pIC50, pKd: −log10 of the molar value. The source made the active and inactive calls. The rule behind the calls is not given here.
Columns and labels:
[1] = target: MAP kinase-interacting serine/threonine-protein kinase 2 (Homo sapiens, UniProt Q9HBH9); assay: Inhibition of MKNK2 (unknown origin) in presence of ATP
[2] = target: Histone-lysine N-methyltransferase SUV39H1 (Homo sapiens) (UniProt O43463); assay: Inhibition of SUV39H1 (unknown origin)
[3] = target: Histone-lysine N-methyltransferase 2C (Homo sapiens) (UniProt Q8NEZ4); assay: Inhibition of MLL3 (unknown origin)
[4] = target: Protein arginine N-methyltransferase 3 (Homo sapiens) (UniProt O60678); assay: Inhibition of PRMT3 (unknown origin)
[5] = target: Histone-lysine N-methyltransferase PRDM9 (Homo sapiens) (UniProt Q9NQV7); assay: Inhibition of PRDM9 (unknown origin)
[6] = target: T1, Histone-lysine N-methyltransferase SMYD3 (Homo sapiens, UniProt Q9H7B4); assay: Binding affinity to recombinant human SMYD3 expressed in Escherichia coli assessed as catalytic inhibition using DYDNPIFEKFGKGGTYPRRYHVSYHGK-Biotin as substrate by scintillation proximity assay
T1 sequence (Q9H7B4 whole entry): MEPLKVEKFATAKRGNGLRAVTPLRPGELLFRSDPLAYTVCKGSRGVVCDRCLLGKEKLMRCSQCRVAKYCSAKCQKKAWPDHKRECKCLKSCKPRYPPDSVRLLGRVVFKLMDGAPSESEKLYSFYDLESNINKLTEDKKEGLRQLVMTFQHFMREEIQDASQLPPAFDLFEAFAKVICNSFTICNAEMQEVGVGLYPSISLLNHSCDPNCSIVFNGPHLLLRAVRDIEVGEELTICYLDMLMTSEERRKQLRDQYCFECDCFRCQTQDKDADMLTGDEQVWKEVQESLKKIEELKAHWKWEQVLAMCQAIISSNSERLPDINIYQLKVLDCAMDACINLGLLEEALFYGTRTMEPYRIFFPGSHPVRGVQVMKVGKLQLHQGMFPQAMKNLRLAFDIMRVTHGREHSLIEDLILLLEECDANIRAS

[7] = target: Histone-lysine N-methyltransferase ASH1L (Homo sapiens) (UniProt Q9NR48); assay: Inhibition of ASH1L (unknown origin)
[8] = target: Histone-lysine N-methyltransferase NSD3 (Homo sapiens) (UniProt Q9BZ95); assay: Inhibition of NSD3 (unknown origin)
[9] = target: Vascular endothelial growth factor receptor 2 (Homo sapiens, UniProt P35968); assay: Inhibition of KDR (unknown origin) by HTRF assay
[10] = target: Mitogen-activated protein kinase kinase kinase kinase 1 (Homo sapiens, UniProt Q92918); assay: Inhibition of MAP4K1 (unknown origin) by competition binding assay
[11] = target: T2, Histone-lysine N-methyltransferase SMYD3 (Homo sapiens) (UniProt Q9H7B4); assay: Inhibition of SMYD3 (unknown origin)
T2 sequence (whole entry): T1 sequence (Q9H7B4 whole entry)
Procedure, shortened: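 Recombinant human SMYD3 (aa 1–428, E. coli-expressed, His tag removed by TEV) at 10 nM. Reaction with 335 nM ³H-SAM and 15 µM biotinylated MAP3K2(249–273) peptide in 20 mM Tris pH 9, 2.5 mM DTT, 0.01% Triton X-100, 40 min at 23 °C. GuHCl quench, then SPA count of incorporated radioactivity. Quadruplicates normalized to DMSO and no-enzyme controls; IC50 from four-parameter logistic fit.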

[12] = target: Casein kinase I isoform gamma-3 (Homo sapiens, UniProt Q9Y6M4); assay: Inhibition of CSNK1G3 (unknown origin)
[13] = target: T1, Histone-lysine N-methyltransferase SMYD3; assay: Binding affinity to recombinant human SMYD3 expressed in Escherichia coli assessed as dissociation constant by isothermal titration calorimetry
Procedure, shortened: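 Syringe held compound at 0.3 mM in 20 mM HEPES pH 7.4, 150 mM NaCl, 0.005% Tween 20, 2.5% DMSO; eight 4 µL injections at 180 s intervals into SMYD3.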

[14] = system: Histone-lysine N-methyltransferase SMYD3 (Homo sapiens), Q9H7B4 [UNDEFINED MUTATION]; assay: Inhibition of SMYD3 catalytic inactive mutant co-expressed with HA-tagged MAP3K2 transfected in human HeLa cells assessed as reduction of MAP3K2-K260me3 level at 1.1 uM incubated for 20 hrs by Western blotting analysis relative to control; format: cell-based
Procedure, shortened: (§1)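 After 4 h, compound or DMSO for 20 h. Lysates immunoblotted for MAP3K2-K260me3 (in-house antibody), HA, SMYD3 and MAP3K2 with infrared secondaries. K260me3 signal normalized to HA; three technical replicates, mean ± SEM, nonlinear fit.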

[15] = target: Cyclin-dependent kinase 12 (Homo sapiens, UniProt Q9NYV4); assay: Inhibition of CDK12 (unknown origin) by using c-myc peptide as substrate in presence of ATP
[16] = target: METTL3/METTL14 (Homo sapiens) (UniProt Q86U44+Q9HCE5); assay: Inhibition of METTL3/METTL14 (unknown origin); format: protein-complex assay
[17] = Lipophilicity, log D of the compound at pH 7.5; format: physicochemical; details: buffer
[18] = target: MAP kinase-interacting serine/threonine-protein kinase 1 (Homo sapiens, UniProt Q9BUB5); assay: Inhibition of MKNK1 (unknown origin) in presence of ATP
[19] = Cytotoxicity against human MCF-10A cells assessed as inhibition of cell viability measured for 3 to 5 days by alamar blue staining based assay; format: toxicity
Aurora kinase A = Aurora kinase A (Homo sapiens, UniProt O14965); assay: Inhibition of Aurora A (unknown origin) by HTRF assay
[20] = target: Epidermal growth factor receptor (Homo sapiens, UniProt P00533); assay: Inhibition of EGFR (unknown origin) in presence of ATP
[21] = target: Vascular endothelial growth factor receptor 3 (Homo sapiens, UniProt P35916); assay: Inhibition of FLT4 (unknown origin)
[22] = target: NUAK family SNF1-like kinase 1 (Homo sapiens, UniProt O60285); assay: Inhibition of NUAK1 (unknown origin) in presence of ATP
[23] = target: N-lysine methyltransferase SMYD2 (Homo sapiens) (UniProt Q9NRG4); assay: Inhibition of SMYD2 (unknown origin)
[24] = system: Histone-lysine N-methyltransferase SMYD3 (Homo sapiens), Q9H7B4 [UNDEFINED MUTATION]; assay: (§2) Inhibition of SMYD3 catalytic inactive mutant co-expressed with HA-tagged MAP3K2 transfected in human HeLa cells assessed as reduction of MAP3K2-K260me3 level incubated for 20 hrs by Western blotting analysis; format: cell-based; procedure, shortened: as §1
[25] = target: Histone-lysine N-methyltransferase SMYD3 (Homo sapiens, UniProt Q9H7B4); assay: as §2; format: cell-based; procedure, shortened: as §1
[26] = target: T2, Histone-lysine N-methyltransferase SMYD3 (Homo sapiens); assay: Binding affinity to recombinant human SMYD3 expressed in Escherichia coli assessed as fold change at varying MAP3K2 substrate concentration of upto 150 uM with 10 fold Km concentration by scintillation proximity assay
Procedure, shortened: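 SPA, 10 nM SMYD3 methylating biotinylated MAP3K2 249–273 peptide with 3H-SAM in 20 mM Tris pH 9, 2.5 mM DTT, 0.01% Triton X-100; 40 min, 23 °C, GuHCl quench.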

KYSE-30 = assay: Antiproliferative activity against human KYSE-30 cells assessed as inhibition of cell viability measured for 3 to 5 days by alamar blue staining based assay; format: functional
[27] = target: Protein arginine N-methyltransferase 8 (Homo sapiens) (UniProt Q9NR22); assay: Inhibition of PRMT8 (unknown origin)

Chain of Vascular endothelial growth factor receptor 3 (P35916 whole entry): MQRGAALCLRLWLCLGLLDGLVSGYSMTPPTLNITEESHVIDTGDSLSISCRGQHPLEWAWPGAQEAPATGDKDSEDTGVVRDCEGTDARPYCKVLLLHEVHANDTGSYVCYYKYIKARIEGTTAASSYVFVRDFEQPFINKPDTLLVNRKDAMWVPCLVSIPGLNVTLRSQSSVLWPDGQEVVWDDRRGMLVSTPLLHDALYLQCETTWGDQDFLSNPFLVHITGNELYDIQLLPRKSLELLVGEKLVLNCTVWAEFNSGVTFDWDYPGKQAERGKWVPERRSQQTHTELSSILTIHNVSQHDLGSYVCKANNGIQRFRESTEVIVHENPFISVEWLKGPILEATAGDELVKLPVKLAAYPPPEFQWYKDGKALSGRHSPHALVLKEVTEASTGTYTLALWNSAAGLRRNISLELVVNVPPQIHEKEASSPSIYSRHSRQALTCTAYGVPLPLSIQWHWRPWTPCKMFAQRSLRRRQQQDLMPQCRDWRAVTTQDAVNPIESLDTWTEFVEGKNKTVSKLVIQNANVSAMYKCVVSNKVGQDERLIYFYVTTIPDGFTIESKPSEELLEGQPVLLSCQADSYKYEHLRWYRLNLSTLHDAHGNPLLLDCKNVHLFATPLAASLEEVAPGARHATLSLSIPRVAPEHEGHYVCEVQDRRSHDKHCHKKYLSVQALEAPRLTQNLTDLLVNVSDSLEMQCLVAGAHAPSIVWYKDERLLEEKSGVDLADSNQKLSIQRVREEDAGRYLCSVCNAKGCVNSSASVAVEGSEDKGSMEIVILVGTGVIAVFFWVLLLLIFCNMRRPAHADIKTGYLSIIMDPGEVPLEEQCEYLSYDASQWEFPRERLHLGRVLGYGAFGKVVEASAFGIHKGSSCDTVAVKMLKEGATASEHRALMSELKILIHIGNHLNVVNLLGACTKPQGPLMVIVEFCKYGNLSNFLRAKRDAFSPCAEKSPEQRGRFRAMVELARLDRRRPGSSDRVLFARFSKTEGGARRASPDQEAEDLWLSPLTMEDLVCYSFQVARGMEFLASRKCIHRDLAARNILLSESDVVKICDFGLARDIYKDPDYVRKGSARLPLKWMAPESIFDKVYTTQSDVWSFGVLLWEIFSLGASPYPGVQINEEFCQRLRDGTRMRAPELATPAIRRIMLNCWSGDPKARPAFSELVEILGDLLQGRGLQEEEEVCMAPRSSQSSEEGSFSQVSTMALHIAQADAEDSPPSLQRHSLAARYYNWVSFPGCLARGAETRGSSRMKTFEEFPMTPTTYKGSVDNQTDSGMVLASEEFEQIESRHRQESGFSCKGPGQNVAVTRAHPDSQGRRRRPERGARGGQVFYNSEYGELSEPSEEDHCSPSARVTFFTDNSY
Chain of Aurora kinase A (O14965 whole entry): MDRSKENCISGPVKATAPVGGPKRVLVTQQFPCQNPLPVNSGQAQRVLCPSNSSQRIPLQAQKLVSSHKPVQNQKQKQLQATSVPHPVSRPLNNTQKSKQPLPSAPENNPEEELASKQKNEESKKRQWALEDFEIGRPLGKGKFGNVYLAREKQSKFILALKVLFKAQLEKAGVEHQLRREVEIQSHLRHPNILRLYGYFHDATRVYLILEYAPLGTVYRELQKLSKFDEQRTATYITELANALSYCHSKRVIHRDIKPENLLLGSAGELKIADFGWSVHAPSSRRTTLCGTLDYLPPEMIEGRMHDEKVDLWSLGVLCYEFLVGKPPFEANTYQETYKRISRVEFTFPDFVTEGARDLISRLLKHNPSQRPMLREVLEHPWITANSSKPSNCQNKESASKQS
Chain of Histone-lysine N-methyltransferase NSD3 (Homo sapiens) (Q9BZ95 whole entry): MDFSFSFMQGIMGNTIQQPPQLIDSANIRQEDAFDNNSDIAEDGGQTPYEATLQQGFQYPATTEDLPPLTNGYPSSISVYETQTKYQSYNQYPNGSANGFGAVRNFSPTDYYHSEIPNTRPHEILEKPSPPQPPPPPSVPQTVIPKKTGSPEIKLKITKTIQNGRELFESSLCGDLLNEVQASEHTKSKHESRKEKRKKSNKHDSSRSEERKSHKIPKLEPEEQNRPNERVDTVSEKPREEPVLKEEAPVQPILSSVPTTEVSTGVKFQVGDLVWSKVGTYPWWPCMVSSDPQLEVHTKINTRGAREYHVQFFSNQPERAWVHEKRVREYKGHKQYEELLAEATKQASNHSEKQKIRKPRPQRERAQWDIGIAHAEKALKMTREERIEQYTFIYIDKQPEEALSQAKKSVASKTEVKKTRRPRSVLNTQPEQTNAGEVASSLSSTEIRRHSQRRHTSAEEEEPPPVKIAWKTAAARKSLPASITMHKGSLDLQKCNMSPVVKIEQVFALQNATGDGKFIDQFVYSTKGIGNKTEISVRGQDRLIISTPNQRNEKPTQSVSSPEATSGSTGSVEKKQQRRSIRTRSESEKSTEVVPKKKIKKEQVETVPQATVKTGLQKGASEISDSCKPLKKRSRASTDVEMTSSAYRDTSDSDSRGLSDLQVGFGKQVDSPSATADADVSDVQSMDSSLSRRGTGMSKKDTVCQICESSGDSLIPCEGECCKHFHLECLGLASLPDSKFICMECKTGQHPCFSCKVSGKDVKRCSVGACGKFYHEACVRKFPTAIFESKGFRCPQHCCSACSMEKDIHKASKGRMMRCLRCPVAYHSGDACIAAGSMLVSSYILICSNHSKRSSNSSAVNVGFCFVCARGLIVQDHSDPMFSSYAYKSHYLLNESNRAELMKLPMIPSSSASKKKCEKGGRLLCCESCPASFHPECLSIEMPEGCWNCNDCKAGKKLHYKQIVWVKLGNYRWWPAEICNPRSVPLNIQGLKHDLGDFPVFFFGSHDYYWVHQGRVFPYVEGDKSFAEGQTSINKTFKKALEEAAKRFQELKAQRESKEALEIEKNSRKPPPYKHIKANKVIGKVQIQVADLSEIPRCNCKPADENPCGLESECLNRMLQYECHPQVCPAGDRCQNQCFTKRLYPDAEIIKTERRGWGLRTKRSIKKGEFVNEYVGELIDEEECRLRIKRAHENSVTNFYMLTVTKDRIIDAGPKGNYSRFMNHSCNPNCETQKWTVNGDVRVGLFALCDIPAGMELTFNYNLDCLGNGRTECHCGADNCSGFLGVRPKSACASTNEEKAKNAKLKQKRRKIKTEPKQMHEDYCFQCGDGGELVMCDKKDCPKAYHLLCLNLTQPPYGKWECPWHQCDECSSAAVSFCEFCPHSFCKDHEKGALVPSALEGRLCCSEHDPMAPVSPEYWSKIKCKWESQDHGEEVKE
Chain of N-lysine methyltransferase SMYD2 (Homo sapiens) (Q9NRG4 whole entry): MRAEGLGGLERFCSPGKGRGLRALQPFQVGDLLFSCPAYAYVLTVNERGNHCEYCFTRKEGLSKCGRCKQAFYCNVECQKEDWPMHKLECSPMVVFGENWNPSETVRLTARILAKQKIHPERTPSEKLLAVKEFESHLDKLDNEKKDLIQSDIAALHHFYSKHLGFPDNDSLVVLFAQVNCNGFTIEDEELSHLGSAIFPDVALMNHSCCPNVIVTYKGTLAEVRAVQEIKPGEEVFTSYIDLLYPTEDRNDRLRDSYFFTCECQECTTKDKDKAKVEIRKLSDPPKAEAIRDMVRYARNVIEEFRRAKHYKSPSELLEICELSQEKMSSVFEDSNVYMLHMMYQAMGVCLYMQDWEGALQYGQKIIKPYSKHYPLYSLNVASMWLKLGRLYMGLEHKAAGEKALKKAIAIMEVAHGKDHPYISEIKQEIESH
Chain of Casein kinase I isoform gamma-3 (Q9Y6M4 whole entry, canonical isoform): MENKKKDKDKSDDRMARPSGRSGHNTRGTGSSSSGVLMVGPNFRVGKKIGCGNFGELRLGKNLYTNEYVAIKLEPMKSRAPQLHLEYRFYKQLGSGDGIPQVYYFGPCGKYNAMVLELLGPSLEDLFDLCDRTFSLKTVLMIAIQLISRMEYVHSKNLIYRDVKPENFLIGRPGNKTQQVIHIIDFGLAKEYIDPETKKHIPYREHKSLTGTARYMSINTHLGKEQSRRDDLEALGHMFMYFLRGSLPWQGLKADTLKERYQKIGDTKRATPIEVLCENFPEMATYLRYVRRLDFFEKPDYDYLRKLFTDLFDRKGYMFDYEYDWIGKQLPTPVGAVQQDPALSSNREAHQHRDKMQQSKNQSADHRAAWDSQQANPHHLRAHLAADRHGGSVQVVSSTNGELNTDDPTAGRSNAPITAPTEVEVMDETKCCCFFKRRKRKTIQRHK
Chain of Histone-lysine N-methyltransferase PRDM9 (Homo sapiens) (Q9NQV7 whole entry): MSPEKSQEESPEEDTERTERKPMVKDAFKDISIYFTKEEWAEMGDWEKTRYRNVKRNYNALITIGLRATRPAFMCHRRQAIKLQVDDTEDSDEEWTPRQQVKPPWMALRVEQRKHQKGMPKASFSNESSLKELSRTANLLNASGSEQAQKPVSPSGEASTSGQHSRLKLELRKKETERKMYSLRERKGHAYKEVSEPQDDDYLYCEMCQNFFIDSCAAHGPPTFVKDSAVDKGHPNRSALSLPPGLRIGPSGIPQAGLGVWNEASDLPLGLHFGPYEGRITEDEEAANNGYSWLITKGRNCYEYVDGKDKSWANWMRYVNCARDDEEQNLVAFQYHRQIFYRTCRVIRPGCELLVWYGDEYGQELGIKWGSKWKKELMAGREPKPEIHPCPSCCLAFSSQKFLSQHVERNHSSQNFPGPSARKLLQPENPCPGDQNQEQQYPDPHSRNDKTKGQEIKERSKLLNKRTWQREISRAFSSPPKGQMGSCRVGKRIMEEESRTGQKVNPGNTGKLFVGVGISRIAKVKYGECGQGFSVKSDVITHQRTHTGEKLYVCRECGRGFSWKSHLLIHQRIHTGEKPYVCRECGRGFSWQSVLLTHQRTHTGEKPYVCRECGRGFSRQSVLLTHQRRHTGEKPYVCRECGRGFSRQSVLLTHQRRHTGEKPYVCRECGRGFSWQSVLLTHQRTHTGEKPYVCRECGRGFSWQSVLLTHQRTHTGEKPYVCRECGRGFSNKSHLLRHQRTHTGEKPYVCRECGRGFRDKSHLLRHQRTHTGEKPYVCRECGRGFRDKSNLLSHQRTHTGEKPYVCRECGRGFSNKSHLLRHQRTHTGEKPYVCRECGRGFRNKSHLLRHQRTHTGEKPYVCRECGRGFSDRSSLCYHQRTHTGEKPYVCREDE

## C[C@H]1CC(=O)Nc2cc(C(=O)NCCC3CC3)ccc2N1C(=O)N1CC2CC2C1 (some centres undefined)
[1]
  pIC50: < 4.70
[2]
  inhibition: inactive
[3]
  inhibition: inactive
[4]
  inhibition: inactive
[5]
  inhibition: inactive
[6]
  pIC50: 7.06
[7]
  inhibition: inactive
[8]
  inhibition: inactive
[9]
  pIC50: < 4.70
[10]
  pIC50: < 4.70
[11]
  inhibition: Active
[12]
  pIC50: < 4.70
[13]
  pKd: 6.88
[14]
  inhibition: 86%
[15]
  pIC50: < 4.70
[16]
  inhibition: inactive
[17]
  logD: 1.9
[18]
  pIC50: < 4.70
[19]
  pIC50: < 5.00
Aurora kinase A
  pIC50: < 4.70
[20]
  pIC50: < 4.70
[21]
  pIC50: < 4.70
[22]
  pIC50: < 4.70
[23]
  inhibition: inactive
[24]
  inhibition: Dose-Dependent Effect
[25]
  pIC50: 6.74
[26]
  fold change (FC): 4
KYSE-30
  pIC50: < 5.00
[27]
  inhibition: inactive

— ChEMBL document CHEMBL5661986, “Discovery of the SMYD3 Inhibitor BAY-6035 Using Thermal Shift Assay (TSA)-Based High-Throughput Screening” (SLAS Discov, 2021)
